Measurements from publication PMC8359310 (British Journal of Clinical Pharmacology, 2020).

Key:
OATP1B3 = conditions: read-out: Ki for OATP1B3; in vitro; ref data on file; cited from earlier work
[1] = system: MET‐dysregulated advanced solid tumours; assay: Antitumour activity by Investigator's assessment per RECIST 1.1; assay type: in vivo, human
Summary of the method: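 Adults (≥18 years) with refractory MET-dysregulated advanced solid tumours (amplification with gene copy number ≥4 by FISH or qPCR, IHC intensity +3 in ≥50% of tumour cells, or exon 14 deletion mutation). Test compound given orally at 400 mg twice daily, then continued on 21-day cycles. Investigator-read CT every 6 weeks. Patients stopping for other reasons were followed until progression, new therapy or death.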

p‐glycoprotein (P‐gp) = conditions: in vitro, cited from earlier work
Safety assessments = assay type: in vivo, human
[2] = system: breast cancer resistant protein (BCRP); conditions: in vitro, cited from earlier work
[3] = system: breast cancer resistant protein (BCRP); assay: In vitro inhibition of transporter BCRP by capmatinib; assay type: in vitro ADME; conditions: 400 mg twice daily
[4] = biological target: organic anion transporting polypeptide (OATP) 1B1; conditions: read-out: Ki for OATP1B1; in vitro; ref data on file; cited from earlier work
[5] = cited from earlier work
[6] = Estimated maximum luminal concentration in the gut; design: species or system human; conditions: therapeutic dose 400 mg twice daily; dose/250 mL
[7] = Capmatinib plasma concentrations in DDI and post‐DDI phase; assay type: in vivo, human; conditions: 400 mg twice daily
[8] = one of the capmatinib studies; ref data on file; cited from earlier work
[9] = regardless of study drug relationship

## CNC(=O)c1ccc(-c2cnc3ncc(Cc4ccc5ncccc5c4)n3n2)cc1F [capmatinib]
OATP1B3
  Ki: 5.2 µM
[1]; all patients n = 32
  Best overall response: Progressive disease (PD): 17 (53.1) n (%)
  Best overall response: Unknown: 7 (21.9) n (%)
  complete response (CR) or partial response (PR): No patient
[1]; in vivo
  disease control rate (CR + PR + SD): 25%
  patients with PD as best overall response: 53.1%
  patients with stable disease as best overall response: 25%
  patients with unknown response: 21.9%
p‐glycoprotein (P‐gp); read-out: IC50 for inhibition of P‐gp
  IC50: 12 µM
p‐glycoprotein (P‐gp); read-out: Ki for P‐gp, ref data on file
  Ki: 12 µM
Safety assessments; all events grade 3/4
  patients with AEs leading to study drug discontinuation: 9.4%
Safety assessments; all grades
  patients with treatment‐related AEs: 78.1%
  treatment‐related asthenia, patients: 18.8%
  treatment‐related dyspepsia, patients: 15.6%
  treatment‐related nausea, patients: 34.4%
  treatment‐related peripheral oedema, patients: 12.5%
  treatment‐related vomiting, patients: 34.4%
Safety assessments; both Grade ≤2
  nausea leading to dose adjustment or dose interruption, patients: 6.3%
Safety assessments; in vivo
  alterations in the electrocardiograph: No clinically relevant alterations
  on‐treatment deaths: 18.8%
  on‐treatment deaths due to AE (respiratory tract infection): 3.1%
  on‐treatment deaths due to AEs with disease progression as contributing reason: 9.4%
  on‐treatment deaths due to disease progression: 6.3%
  other treatment‐related SAEs: anaemia, abdominal pain and malaise, each: 1 patient
  patients who died during the study: 25.0%
  patients with AEs requiring dose adjustment or study drug interruption: 40.6%
  patients with treatment‐related Grade 3/4 AEs: 25.0%
  patients with treatment‐related SAEs: 12.5%
  treatment‐related Grade 3/4 vomiting, patients: 6.3%
  treatment‐related SAE vomiting, patients: 9.4%
Safety assessments; [9]
  Abdominal pain upper, Grade 3/4: 0 n (%)
  Abdominal pain upper, all grades: 4 (12.5) n (%)
  Abdominal pain, Grade 3/4: 1 (3.1) n (%)
  Abdominal pain, all grades: 3 (9.4) n (%)
  Anaemia, Grade 3/4: 3 (9.4) n (%)
  Anaemia, all grades: 7 (21.9) n (%)
  Asthenia, Grade 3/4: 2 (6.3) n (%)
  Asthenia, all grades: 14 (43.8) n (%)
  Back pain, Grade 3/4: 1 (3.1) n (%)
  Back pain, all grades: 6 (18.8) n (%)
  Blood albumin decreased, Grade 3/4: 1 (3.1) n (%)
  Blood albumin decreased, all grades: 2 (6.3) n (%)
  Candida infection, Grade 3/4: 0 n (%)
  Candida infection, all grades: 2 (6.3) n (%)
  Constipation, Grade 3/4: 0 n (%)
  Constipation, all grades: 13 (40.6) n (%)
  Cough, Grade 3/4: 0 n (%)
  Cough, all grades: 5 (15.6) n (%)
  Decreased appetite, Grade 3/4: 1 (3.1) n (%)
  Decreased appetite, all grades: 7 (21.9) n (%)
  Depression, Grade 3/4: 0 n (%)
  Depression, all grades: 2 (6.3) n (%)
  Diarrhoea, Grade 3/4: 1 (3.1) n (%)
  Diarrhoea, all grades: 6 (18.8) n (%)
  Dyspepsia, Grade 3/4: 0 n (%)
  Dyspepsia, all grades: 7 (21.9) n (%)
  Dyspnoea, Grade 3/4: 2 (6.3) n (%)
  Dyspnoea, all grades: 6 (18.8) n (%)
  Fatigue, Grade 3/4: 0 n (%)
  Fatigue, all grades: 4 (12.5) n (%)
  Headache, Grade 3/4: 0 n (%)
  Headache, all grades: 2 (6.3) n (%)
  Hypotension, Grade 3/4: 1 (3.1) n (%)
  Hypotension, all grades: 2 (6.3) n (%)
  Increased blood bilirubin, Grade 3/4: 1 (3.1) n (%)
  Increased blood bilirubin, all grades: 5 (15.6) n (%)
  Lymphocyte count decreased, Grade 3/4: 1 (3.1) n (%)
  Lymphocyte count decreased, all grades: 2 (6.3) n (%)
  Nausea, Grade 3/4: 2 (6.3) n (%)
  Nausea, all grades: 18 (56.3) n (%)
  Oedema peripheral, Grade 3/4: 0 n (%)
  Oedema peripheral, all grades: 9 (28.1) n (%)
  Pulmonary embolism, Grade 3/4: 3 (9.4) n (%)
  Pulmonary embolism, all grades: 3 (9.4) n (%)
  Pyrexia, Grade 3/4: 1 (3.1) n (%)
  Pyrexia, all grades: 8 (25.0) n (%)
  Rash, Grade 3/4: 0 n (%)
  Rash, all grades: 2 (6.3) n (%)
  Respiratory tract infection, Grade 3/4: 1 (3.1) n (%)
  Respiratory tract infection, all grades: 5 (15.6) n (%)
  Total adverse events, Grade 3/4: 18 (56.3) n (%)
  Total adverse events, all grades: 32 (100) n (%)
  Urinary tract infection, Grade 3/4: 0 n (%)
  Urinary tract infection, all grades: 3 (9.4) n (%)
  Vertigo, Grade 3/4: 0 n (%)
  Vertigo, all grades: 2 (6.3) n (%)
  Vitamin K decreased, Grade 3/4: 1 (3.1) n (%)
  Vitamin K decreased, all grades: 3 (9.4) n (%)
  Vomiting, Grade 3/4: 2 (6.3) n (%)
  Vomiting, all grades: 13 (40.6) n (%)
  Weight decreased, Grade 3/4: 0 n (%)
  Weight decreased, all grades: 2 (6.3) n (%)
  anaemia, Grade 3/4, patients: 9.4%
  anaemia, all grades, patients: 21.9%
  asthenia, Grade 3/4, patients: 6.3%
  asthenia, all grades, patients: 43.8%
  constipation, all grades, patients: 40.6%
  decreased appetite, all grades, patients: 21.9%
  dyspepsia, all grades, patients: 21.9%
  dyspnoea, Grade 3/4, patients: 6.3%
  nausea, Grade 3/4, patients: 6.3%
  nausea, all grades, patients: 56.3%
  patients with Grade 3/4 AEs: 56.3%
  patients with Grade 3/4 SAEs: 40.6%
  patients with SAEs of any grade: 53.1%
  peripheral oedema, all grades, patients: 28.1%
  pulmonary embolism, Grade 3/4, patients: 9.4%
  pyrexia, all grades, patients: 25%
  vomiting, Grade 3/4, patients: 6.3%
  vomiting, all grades, patients: 40.6%
Safety assessments; regardless of study drug relationship, 32 enrolled
  enrolled patients who experienced at least 1 AE: 32 patients
Safety assessments; some subjects, none clinically relevant or reported as AE
  serum creatinine change: low‐grade creatinine increase
[2]; read-out: IC50 for inhibition of BCRP
  IC50: 16.4 µM
[2]; read-out: Ki for BCRP, ref data on file
  Ki: 8.2 µM
[3]
  maximum luminal gut concentration relative to Ki for BCRP: > 300 fold
[4]
  Ki: 5.1 µM
[5]; consecutive twice daily dosing
  steady state expected to be reached by: ≤ 3 days
[5]; oral administration
  time to maximum plasma concentration (Tmax): 1 to 2 h
[6]
  estimated maximum luminal concentration in the gut: approximately 3880 μM
[7]; Cycle 2 Day 1 (post‐DDI phase)
  geometric mean predose concentration: 529 ng/mL
[7]; Day 22 (DDI phase)
  geometric mean predose concentration: 407 ng/mL
[7]; human, oral
  concentration at 2 h: 3960 ng/mL
[8]
  cystatin C level following capmatinib treatment: No change
